Assay outcomes (PubChem BioAssay)
MT stabilize HCS – microtubule stabilization, imaging screen; HeLa tubulin immunostaining HCS, 24 h; share of cells brighter than vehicle mean+2SD; % tubulin-high responders, % at 10 µM; hit rate 0.83% among 200,000;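 active means plate Z-score above 3 for both tubulin-high and condensed-nucleus cell shares, with cell loss under 80%, at 10 µM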;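 further: anti alpha tubulin signal scored within the nucleus-defined area of each cell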
Dynein cargo inh – dynein cargo transport inhibition; 3617.4 mouse cells, GR-EGFP nuclear translocation imaging; test concentration mostly 20 µM; stimulated with dexamethasone, 1 µM; hits give low values; z-score, hits read low; hit rate 0.47% among 220,000;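 active means plate z-score of nuclear minus cytoplasmic receptor signal below a set negative limit, without overly bright fluorescence or cell loss, cut at about -3.5 in these data, passing the limit was not always enough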;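 further: z-score of nuclear minus cytoplasmic ring GR-EGFP intensity difference per well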
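Also added – dexamethasone, 1.0 µM final · Buffer or medium – tet-free, stripped-serum medium · Schedule – induction 48 h, compound 1 h, agonist 30 min · Detection – formaldehyde fixation, Hoechst nuclear stain, 10x automated fluorescence imaging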
b-catenin transl – beta-catenin nuclear translocation modulation. hit rate 0.3% among 190,000. nuclear translocation activity, % at 5 µM. HeLa beta-catenin nuclear translocation, immunofluorescence imaging. AID 1665;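 active means nuclear translocation activity above 50% at 5 µM, with a well cell count of 50 or more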;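 further: per-cell ratio of nuclear to cytoplasmic median beta-catenin stain intensity; plate controls were DMSO negative control for no effect and GSK-3 inhibitor IX positive control for full effect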
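assay system = human HeLa cells, endogenous beta-catenin | times = compound treatment 24 h, 37°C, 5% CO2 | detection = Anti-beta-catenin immunofluorescence on PFA-fixed, Triton-permeabilized cells, DAPI nuclei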
L major viab – reduces viability of Leishmania major promastigotes; AID 1063; resazurin fluorescence viability; inhibition, % at 10 µM; hit rate 9% among 200,000; in the data active means inhibition above about 50%;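 further: promastigotes grown with compound for 44 hours at 28 °C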
Autophagy HCS – autophagy modulation, high-content screen; MEF GFP-LC3 puncta imaging; test concentration mostly 10 µM; hit rate 0.98% among 190,000; AID 463193; calls only at 10 µM (by protocol);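 active means percentage of spot-positive cells more than 3 SD above its plate mean, without a fluorescence outlier flag or 80% toxicity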;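 further: spot-positive cell cutoff set from DMSO-treated cells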
CHOP inh – inhibitors of CHOP induction in ER stress response | hit rate 3.8% among 220,000 | inhibition, % at 10 µM | CHO-K1 CHOP-promoter luciferase, tunicamycin-induced, 15-18 h;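 active means compounds that reduced the stress-induced luciferase reporter signal by more than about 70% of percent inhibition, limit read from the data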;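 further: 0% = tunicamycin plus vehicle and 100% = wells without tunicamycin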
Starred values were filed as active, the others as inactive; i = inactive; x = no result shown; + = active, no number. Sampled rows, rich in hits. Any-hit rate of the full collection: about 12%.

SMILES	MT stabilize HCS	Dynein cargo inh	b-catenin transl	L major viab	Autophagy HCS	CHOP inh
CCCCC(CCC(=O)NNC(=O)Cc1ccccc1)C(=O)O (centres undefined)	2	2.3	6	0	i	0
CC(C)Cn1nc(NS(=O)(=O)c2ccccc2)c2cc3ccccc3nc21	4	-0.56	2	37	i	-8
CC(C)(C)c1csc(NC(=O)c2ccncc2)n1	6	0.59	2	23	i	-3
CCN(CC)S(=O)(=O)c1cccc(C(=O)NC(C)C(c2cccs2)N2CCCC2)c1 (centres undefined)	2	0.98	-2	2	i	11
O=C(COC(=O)c1ccc2c(c1)C(=O)N(Cc1ccncc1)C2=O)Nc1ccccc1[N+](=O)[O-]	2	0.3	-1	54*	i	-16
COc1cc(C(=S)N2CCN(c3cccc(Cl)c3)CC2)ccc1O	24*	-0.75	50*	-3	i	10
Cc1ccc(S(=O)(=O)N2CCOCC2)cc1NC(=O)CN1CCN(c2ccc(O)cc2)CC1	3	-0.85	x	17	i	6
CC(CSc1nnnn1-c1ccccc1)Cn1c(N2CCCC2)nc2c1c(=O)[nH]c(=O)n2C (centres undefined)	3	-0.3	-2	7	+	9
Nc1ncnc(Nc2ccc(F)cc2)n1	1	-0.51	-2	57*	i	-15
NCC(O)COCCC12CC3CC(CC(C3)C1)C2 (centres undefined)	2	1.7	-1	16	i	7
N#C/C(=C\c1ccncc1)c1nc2c(s1)CCCC2	2	1.9	-4	58*	i	-37
CCN(CC)CCNC(=O)c1ccc(N2CCCCC2)c(NS(=O)(=O)c2ccc(C)cc2)c1	2	0.36	-2	101*	i	72*
Nc1cccc(C(=O)OCC(=O)Nc2cccc3c2C(=O)c2ccccc2C3=O)c1	3	0.065	x	43	+	51
N#Cc1ccccc1NC(=O)C1SC(=Nc2ccccc2)C(C(=O)Nc2ccc(Cl)cc2)=C1N (centres undefined)	4	0.64	-2	2	i	100*
CSc1ccc(NC(=O)c2cccnc2)cc1C#N	23	0.44	-1	2	i	2
Cc1ccc(SCCNC(=O)c2ccc(C)c(S(=O)(=O)Nc3ccccc3C)c2)cc1	2	-0.46	2	99*	i	32
COc1ccc(OCC(=O)N/N=C\c2ccco2)cc1	2	0.87	1	-2	i	8
Nc1ccc(OC(=O)Nc2ccc(O)cc2)cc1	x	0.38	-1	x	x	82*
Cc1cccc(N(CC(=O)NCCSCc2ccco2)S(=O)(=O)c2ccccc2)c1	2	0.3	0	61*	i	9
CCN(CCCNC(=O)CC(C(=O)N1CCc2ccccc21)n1ccnc1)c1cccc(C)c1 (centres undefined)	4	0.15	2	100*	i	27
O=C(Nc1cc(Sc2nc3ccccc3s2)cc([N+](=O)[O-])c1)c1ccccc1	10	0.43	4	100*	i	51
CCOC(=O)N1CCC(N2CCN(Cc3ccc(F)c(F)c3)C(CCO)C2)CC1 (centres undefined)	2	0.59	0	84*	i	4
COc1cc(NC(=O)COC(=O)Cc2ccc(-c3ccccc3)cc2)cc(OC)c1	2	0.085	x	26	i	15
Cc1ccc(S(=O)(=O)N2CCCCC2)cc1NS(=O)(=O)c1cccc(C(=O)O)c1	4	0.27	0	-5	i	23
COc1cc(N=c2ssnc2Cl)c(OC)cc1Cl	4	-2.9	-5	3	i	-26
SMILES	MT stabilize HCS	Dynein cargo inh	b-catenin transl	L major viab	Autophagy HCS	CHOP inh
O=NN(CCc1ccncc1)c1ccc(OCc2ccccc2)cc1	2	-0.84	-5	86*	i	40
O=C(/C=C/c1ccccc1)c1ccccc1	5	-0.83	-4	17	i	-64
O=C(CSc1nc(O)cc(=O)n1-c1ccccc1)Nc1nc2ccccc2s1	x	-0.58	1	x	x	-7
CC(Oc1ccccc1)C(=O)NC1=NCCS1 (centres undefined)	4	-0.52	2	-6	i	-21
COCCN1C(=O)c2cc(C(=O)Nc3ccc(C)c(F)c3)ccc2C1Nc1ccc(C)c(F)c1 (centres undefined)	5	2.8	-2	11	i	46
Cc1ccnc(NC(=O)c2cccc(NS(=O)(=O)c3ccccc3C)c2)c1	2	-0.67	-1	91*	i	16
